We go through three compounds from PMC5312682 (Journal of neurochemistry, 2017).

Structures are written as SMILES. pKi: −log10 of the molar value.

For data set [1], the target named is CNS-relevant targets, including opioid, adrenergic, nACR, mAChR, and NMDA receptors, neurotransmitter transporters and ion channels. Kind of data set: Off-target binding, CNS-relevant targets. The conditions noted are these: read-out: off-target affinity Ki; most CNS-relevant targets; Supplemental table 2.
Data set [2] deals with human SK-N-SH neuroblastoma cells. Kind of data set: Intracellular calcium assay. It counts as cell-based. The conditions noted are these: for calcium response: compound alone. A general note: Calcium flux is commonly read through the fluorescence of an indicator in the cells.
Data set [3] concerns transgenic SC_APP C. elegans. Kind of data set: C. elegans neurotoxicity assay. It counts as in vivo.
A further data set in a line: PK study in mice. It counts as in vivo, C57Bl/6J mice. The note with it: mouse; for bioavailability: AUC(0-3h) vs intravenous.
Data set [4] has as its system Thy1-hAPP^Lond/Swe+ mice and WT littermates. Kind of data set: Sociability / social discrimination test. It counts as in vivo, mouse. The conditions noted are these: for sociability test: preference mouse cup vs empty cup: 10 mg/kg/d SC, after 35 days of dosing. The method in brief: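 APPLond/Swe+ and WT littermates dosed SC daily in late afternoon; on test days, dosing followed testing. Chronic study: 10 mg/kg for 64 days from 4.5 months; sociability measured as exploration of a cup holding a C57Bl/6 mouse vs an empty cup. Dose-response study: 3, 10 or 30 mg/kg from 6.7 months; social discrimination of novel vs familiar mouse after 30 days of dosing, by t-test.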

For data set [5] the test system is unchanged. Kind of data set: Y-maze test. It counts as in vivo, mouse. The gist of the method:
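Y-maze spontaneous alternation and total arm entries in APPLond/Swe+ and WT littermates dosed SC daily, tested during the active cycle in balanced morning and afternoon sessions. Chronic study: 10 mg/kg, tested after 50 days of dosing. Dose-response study: 3, 10 or 30 mg/kg for 60 days. Alternation was compared with a 50% theoretical mean by one-sample t-test; mean ±SEM.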

Data set [6] shares this test system. Kind of data set: Morris Water Maze. It counts as in vivo, mouse. The gist of the method:
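Dose-response cohort: APPLond/Swe+ and WT littermates aged 6.7 months, given 3, 10 or 30 mg/kg SC daily for 60 days (n=4–5 per group). MWM started after 35 days of dosing, with hidden-platform learning followed by reversal-learning hidden-platform trials. Mice floating extensively or unable to swim were excluded. Analysis used repeated-measures ANOVA with Dunnett's or one-way ANOVA with Fisher's LSD; mean ±SEM.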

For data set [7] the test system is unchanged. It counts as in vivo, mouse. The method in brief: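 APPLond/Swe+ and WT littermates, single-housed on a reverse light cycle, balanced for body weight and pre-dose locomotor activity. Dosing was 10 mg/kg SC once daily in late afternoon for 64 days, started at 4.5 months of age. Activity chamber was run first in the behavioural battery, during the active cycle. After behavioural testing, blood and organs were collected at sacrifice for blood chemistry and histopathology.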

In the next data set the test system is Aβ. Kind of data set: Aβ pathology. It counts as in vivo, mouse. The note with it: APP^Lond/Swe+ mice, 10 mg/kg/d chronic. The gist of the method:
(§1)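 After behavioural testing at the end of chronic daily SC dosing, APPLond/Swe+ and WT mice were perfused with PBS and brains collected. Brains were bisected sagittally: one half was frozen at −80°C, and the other was fixed overnight in 4% formalin, then kept at 4°C in 30% sucrose until processing.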

A further data set deals with synaptophysin, iba1. Kind of data set: Synaptophysin and iba1 immunohistochemistry in brain. It counts as in vivo, mouse. The gist of the method: as §1
Another data set relates to IL1β. Kind of data set: qRT-PCR of inflammatory markers in cortical tissue. It counts as in vivo, mouse. The conditions noted are these: APP^Lond/Swe+ mice, dose-response cohort. For orientation: Quantitative PCR measures a nucleic acid by following its amplification.
Another data set has as its target Sig2R. The conditions noted are these: read-out: Ki Sig2R; ref Sahn et al. 2016; cited from earlier work.
Data set [8] relates to neural progenitor cells derived from adult rat brain. The conditions noted are these: ref Liu et al. 2009; cited from earlier work.
The next data set has as its system microglia. The note with it: induced by fragments of amyloid beta; ref Behensky et al. 2013; cited from earlier work.

For the compound `CN1CCN(c2ccc3c(c2)[C@H]2C[C@@H]3CCN2C(=O)OCc2ccccc2)CC1` [SAS-0132], the pKi (commonly the Ki on a negative log10 scale, so that one unit is a factor of ten) is 5.00 to 6.30 in data set [1] and 7.05 at Sig2R. For the same compound, the “effects on intracellular Ca2+ compared with DKR-1051” value in data set [2] (100 µM) was “weaker than the effects of DKR-1051”. Also, in data set [2] (SAS-0132 applied before DKR-1051, lower concentrations (0.1-30 µM)), the “effect on calcium response induced by DKR-1051 (100 µM)” value is on record as “significantly attenuated the DKR-0151-induced calcium response”. The figures for the calcium response entry in data set [2] (100 µM) and in data set [2] (concentrations up to 30 µM) were “significant increases in intracellular Ca^2+” and “fails to produce a significant calcium response”, respectively. The “neurodegeneration of VC4 and VC5 neurons vs vehicle” value in data set [3] (200 µM, 5-day treatment, day 5 of adulthood, SC_APP worms, p < 0.01) is “decreased neurodegeneration”. Also, in data set [3] (200 µM, SC_APP worms, vem-1 RNAi co-treatment), the “neuroprotection in animals with vem-1 (PGRMC1) knocked-down by RNAi” value is given as “provided no further neuroprotection”. Besides, in data set [3] (from C. elegans data compared with vem-1 null mutations), the “functional classification at Sig2R/PGRMC1” value was “Sig2R/PGRMC1 antagonists”. Moreover, in the data set “PK study in mice” (10 mg/kg IV, SC and PO, up to 3 h post-administration), the plasma levels result is on record as “Detectable levels”. The bioavailability (commonly the share of a dose that reaches the circulation, judged against a reference dose that is usually intravenous) is 7% in the data set “PK study in mice” (10 mg/kg oral) and 45% in “PK study in mice” (10 mg/kg subcutaneous). Also, the brain concentration in “PK study in mice” (10 mg/kg subcutaneous, 3 h post-administration) stood at 3.8 µM. Moreover, the “concentration in brain homogenates” value in the data set “PK study in mice” (24 h after single 10 mg/kg subcutaneous injection) turned out to be 1.6 ng/g. Further, the “sociability test: preference mouse cup vs empty cup” value in [4] (APP^Lond/Swe+ mice, p < 0.05) was “showed a distinct preference for the cup containing a mouse over the empty cup”; in data set [4] (WT mice) it was “not significantly altered”. For the same compound, the sociability result in data set [4] (dose-response study, 30 mg/kg) was “did not impair sociability”. Besides, in [4] (dose-response study, APP^Lond/Swe+ mice, 3 mg/kg), the “social discrimination: novel vs familiar mouse” value is “showed a significant preference for a novel mouse over a familiar one”. The “Y-maze total arm entries” value in data set [5] (WT and APP^Lond/Swe+ mice, 10 mg/kg/d, chronic daily dosing study) is recorded as “not different among the four groups”; in data set [5] (dose-response study, all groups), “not different among groups”. Moreover, the Y-maze spontaneous alternation result in data set [5] (dose-response study, WT and APP^Lond/Swe+ mice, 30 mg/kg) was “showed impaired spontaneous alternation behavior”; in data set [5] (dose-response study, WT mice, 30 mg/kg), “showed impaired alternation behavior”; in data set [5] (dose-response study, WT mice, 3 and 10 mg/kg) it was “did not affect their performance”. Also, the “MWM hidden platform learning phase” value in data set [6] (APP^Lond/Swe+ mice) is recorded as “had no effect on the cognitive functions”. Besides, the “MWM reversal learning trials” value in data set [6] (APP^Lond/Swe+ mice) was “no significant effects of SAS-0132 treatment”. For the same compound, the “MWM reversal learning probe trial: target quadrant preference” value in [6] (APP^Lond/Swe+ mice, 10 mg/kg) was “showed target quadrant preference”; in [6] (WT mice, 10 and 30 mg/kg) it was “demonstrated recall and showed target quadrant preference”. Besides, in data set [6] (APP^Lond/Swe+ mice, 3 and 10 mg/kg), the “MWM reversal learning: escape latency vs vehicle” value is reported as “non-significant decreased escape latency”. Also, in data set [6] (WT mice, 3 mg/kg), the “MWM probe trial: target quadrant preference” value was “showed a clear preference for the target quadrant”. Besides, in data set [6] (WT mice, 3 mg/kg), the “MWM reversal probe trial: target quadrant preference” value is listed as “all WT groups showed target quadrant preference with the exception of the 3 mg/kg dose group”. Moreover, the “MWM hidden platform learning: escape latency” value in data set [6] (WT mice, 3 and 30 mg/kg, started after 35 days of dosing) is “found the escape platform faster than the vehicle-treated WT mice”. Also, the “MWM reversal learning day 2: escape latency” value in data set [6] (WT mice, 10 and 30 mg/kg) is recorded as “found the escape platform faster than WT mice treated with vehicle”. In addition, in data set [7] (WT mice, 10 mg/kg/d for 64 days, Supplemental tables 3-4), the “blood chemistry and histopathology” value is given as “no signs of SAS- 0132 induced toxicity”. Besides, the “locomotor activity in activity chamber vs vehicle” value in data set [7] (after 24 days of treatment) was “not significantly different”. Moreover, in data set [7] (both chronic daily dosing studies, 3-30 mg/kg/d, 60-64 days), the “general health of treated animals” value is “remained healthy and exhibited no detectable abnormalities”. Moreover, the “intracellular Aβ immunoreactivity (cortex, hippocampus, amygdala)” value with Aβ is listed as “does not affect levels of intracellular Aβ”. In addition, the “soluble and insoluble Aβ40 and Aβ42 (ELISA) vs vehicle” value with Aβ is “no significant difference”. The “synaptophysin immunoreactivity, CA3 (synapse loss)” value with synaptophysin, iba1 (APP^Lond/Swe+ mice, 10 mg/kg/d chronic) is “did not alter the extent of synapse loss”. In the data set with synaptophysin, iba1 (WT or APP^Lond/Swe+ mice, chronic daily dosing study), the iba1 immunoreactivity entry is listed as “no drug-related effects”. Besides, the “IL1β mRNA expression” value with IL1β is on record as “decreased the expression of the inflammatory cytokine IL1β”.

In the case of `CC(=O)[C@H]1CC[C@H]2[C@@H]3CCC4=CC(=O)CC[C@]4(C)[C@H]3CC[C@]12C` [progesterone], the “neurogenic and neuroprotective effects” value in data set [8] is “exerts neurogenic and neuroprotective effects”.

As to `CCOc1ccc2nc(SCCN3CCOCC3)[nH]c2c1` [afobazole], the “neurotoxic microglia stimulation and apoptosis” value with microglia was “reduces neurotoxic microglia stimulation and apoptosis”.
